This is an account of results in paper PMC6764274 (Chemical Science, 2019).

Assay [1] concerns HMLER-shEcad cells. Kind of assay: MTT cytotoxicity assay, breast CSC-enriched cells. The assay is classed as cell-based. As to conditions: read-out: HMLER-shEcad IC50/nM.
Assay [2] deals with HMLER cells. Kind of assay: MTT cytotoxicity assay, bulk breast cancer cells. The following applies: read-out: HMLER IC50/nM. The assay is classed as cell-based.
The subject of assay [3] is HMLER-shEcad mammospheres. As to conditions: cited from earlier work.
The test system of assay [4] is HMLER-shEcad cells. The following applies: read-out: HMLER-shEcad IC50/nM; 72 h incubation; cited from earlier work.
In assay [5] the test system is MCF10A spheroids. Kind of assay: Non-tumorigenic spheroid formation inhibition. Format: cell-based. As to conditions: IC20 value for 5 days. Put shortly:
(§1)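 HMLER-shEcad or MCF10A cells were grown as mammospheres/spheroids with test compound at its IC20 for 5 days. Spheres were assessed by inverted microscope with bright-field imaging (×20), and formation was quantified against untreated cells. SD, Student t-test.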

Assay [6] has as its system MCF10A spheroids. Kind of assay: Non-tumorigenic spheroid viability. The assay is classed as cell-based. The following applies: Homo sapiens, MCF-10A, read-out: IC50, MCF10A spheroid viability.
Assay [7] deals with HMLER-shEcad mammospheres. The experiment in a line: Mammosphere formation inhibition. The assay is classed as cell-based. As to conditions: IC20 value for 5 days. Put shortly:
as §1

[8] abbreviates: 72 h incubation, mean of three independent experiments ± SD.

The structures appear in SMILES notation. Where two headings read alike, the source gives them in different places.

On to `Cc1cnc2c(ccc3c(C)c(C)cnc32)c1C` [3,4,7,8-Tetramethyl-1,10-phenanthroline], for which the IC50 came out at 720 ± 84 nM in assay [1] (72 h) and 785 ± 10 nM in assay [2] (72 h).
`N.N.[Cl][Pt][Cl]` [Cisplatin]: the IC50 turned out to be 5640 ± 304 nM in assay [1] (setting [8]) and 2565 ± 21 nM in assay [2] (setting [8]).
In the case of `O=C(O)Cc1ccccc1Nc1c(Cl)cccc1Cl` [Diclofenac], in assay [3], the “effect on number or size of HMLER-shEcad mammospheres formed” value is listed as “does not significantly affect”.
`Cc1cnc2c(ccc3c(C)c(C)cnc32)c1C.[Cl][Mn][Cl]` [Mn(3,4,7,8-tetramethyl-1,10-phenanthroline)Cl2]: the IC50 was determined as 170 ± 14 nM in assay [1] (setting [8]) and 163 ± 21 nM in assay [2] (setting [8]).
In the case of `[Cl][Mn][Cl]` [MnCl2·4H2O], the IC50 in assay [1] (setting [8]) came out at 7760 ± 318 nM.
Take `CC[C@@H](C(=O)[C@@H](C)[C@@H](O)[C@H](C)[C@@H]1O[C@@H]([C@@H](CC)C(=O)O)CC[C@@H]1C)[C@H]1O[C@]2(C=C[C@@H](O)[C@]3(CC[C@@](C)([C@H]4CC[C@](O)(CC)[C@H](C)O4)O3)O2)[C@H](C)C[C@@H]1C` [Salinomycin]: the IC50 in assay [4] was 4200 ± 400 nM; in assay [6], 14900 ± 500 nM. Besides, the “decrease in number of MCF10A spheroids formed” value in assay [5] stood at 40%. In addition, the “decrease in number of HMLER-shEcad mammospheres formed compared to the untreated control” value in assay [7] was 53%.
